From PubChem
pCIP destab – lowers stability of the mouse p/CIP coactivator protein; Q05BA5; F442A p/CIP-EGFP cells, EGFP fluorescence, 16 h; decrease of EGFP signal, % at 10 µM; 0.01% of 290,000 active;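 active = EGFP signal decrease of at least 30% at 10 µM or well 3 SD below plate mean, unless failing retest; inactive = the rest, including hits failing retest or dose response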
Target sequence (Q05BA5 1-1403): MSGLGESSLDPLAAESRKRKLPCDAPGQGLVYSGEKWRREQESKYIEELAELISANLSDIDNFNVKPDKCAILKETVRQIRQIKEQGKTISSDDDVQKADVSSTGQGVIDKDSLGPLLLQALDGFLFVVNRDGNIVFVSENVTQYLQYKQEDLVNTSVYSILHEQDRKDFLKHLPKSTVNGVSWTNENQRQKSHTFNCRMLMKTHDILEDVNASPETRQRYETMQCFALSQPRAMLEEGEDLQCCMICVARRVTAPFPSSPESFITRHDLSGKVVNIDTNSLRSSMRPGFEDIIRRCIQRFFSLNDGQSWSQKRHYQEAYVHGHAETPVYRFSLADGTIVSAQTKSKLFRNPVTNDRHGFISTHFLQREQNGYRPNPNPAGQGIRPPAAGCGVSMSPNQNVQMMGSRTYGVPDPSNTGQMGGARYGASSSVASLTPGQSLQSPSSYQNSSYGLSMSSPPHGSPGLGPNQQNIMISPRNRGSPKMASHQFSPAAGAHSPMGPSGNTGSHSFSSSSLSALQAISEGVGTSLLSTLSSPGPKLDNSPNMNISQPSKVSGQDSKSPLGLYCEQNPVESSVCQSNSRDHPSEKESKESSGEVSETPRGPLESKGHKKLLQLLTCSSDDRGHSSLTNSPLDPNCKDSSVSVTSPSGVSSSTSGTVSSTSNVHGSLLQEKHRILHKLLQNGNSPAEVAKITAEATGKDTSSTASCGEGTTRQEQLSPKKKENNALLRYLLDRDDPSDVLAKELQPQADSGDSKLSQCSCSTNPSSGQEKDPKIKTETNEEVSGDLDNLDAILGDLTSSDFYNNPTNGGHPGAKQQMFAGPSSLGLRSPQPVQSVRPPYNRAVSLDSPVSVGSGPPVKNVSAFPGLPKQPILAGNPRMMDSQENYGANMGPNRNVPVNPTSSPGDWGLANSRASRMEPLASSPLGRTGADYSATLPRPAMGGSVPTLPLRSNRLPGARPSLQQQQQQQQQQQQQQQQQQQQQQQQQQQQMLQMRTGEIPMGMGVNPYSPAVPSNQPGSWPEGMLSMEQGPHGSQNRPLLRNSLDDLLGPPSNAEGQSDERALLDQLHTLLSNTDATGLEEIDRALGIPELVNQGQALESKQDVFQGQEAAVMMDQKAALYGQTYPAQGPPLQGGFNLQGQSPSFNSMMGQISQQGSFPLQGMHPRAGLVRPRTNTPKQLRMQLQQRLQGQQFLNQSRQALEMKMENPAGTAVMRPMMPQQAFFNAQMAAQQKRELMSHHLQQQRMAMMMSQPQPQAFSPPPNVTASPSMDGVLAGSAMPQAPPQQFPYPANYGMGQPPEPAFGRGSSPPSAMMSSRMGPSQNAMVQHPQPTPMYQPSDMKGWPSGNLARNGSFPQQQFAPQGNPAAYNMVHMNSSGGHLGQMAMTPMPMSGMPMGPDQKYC
AI-2 QS mod – Vibrio harveyi AI-2 quorum sensing modulation. Vibrio harveyi JMH597 AI-2 luminescence/OD600 ratio, 9 h; stronger effect = lower value; strain lacks LuxN and CqsS sensors; 0 = neutral-control median. activity change, % at 7.5 µM. 0.4% of 300,000 active; in the data active = activity change below about -75%, passing the limit was not always enough; inconclusive = no clear call, values can overlap the other calls;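 also: luminescence divided by OD600 gain over 9 h not by final OD600 alone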
T cruzi repl – blocks replication of Trypanosoma cruzi; T. cruzi beta-gal in NIH3T3, luminescence, 90 h; inhibition, % (concentration not given with the values); 1.4% of 300,000 active;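 active = mean inhibition across valid replicates above about 55%, limit read from the data; inconclusive = mean below that limit but half or more replicates reach it; inactive = mean below it, under half of replicates reach it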;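 also: signal also drops with host cell toxicity which is not excluded here; 0% = plate median of DMSO wells and 100% = zero luminescence signal; higher percent means less beta-gal luminescence so fewer parasites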
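Assay system: NIH/3T3 fibroblasts plus reporter T. cruzi. Amount: NIH/3T3 cells, 5,000 per well. Buffer or medium: DMEM, 2% fetal bovine serum. Doses: compound pinned at 50 nL/well, DMSO. Schedule: ≥90 h infection period, 3 h prior cell attachment. Signal: luminescent β-galactosidase signal after 60 min lysis. Read-out: parasite load inhibition, %.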
PP1 inh – PP1-alpha (human) inhibition in PP5 counter-screen; AID 2235; 0.9% of 320,000 active; inhibition, % at 6.7 µM; P62136; purified PP1alpha, OMFP fluorescence;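 active = inhibition above the mean inhibition of all tested compounds plus 3 SD, computed separately for each screening campaign, cut at about 15% in these data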
UBC13 inh – blocks human UBC13 polyubiquitin chain formation | 0.47% of 330,000 active | inhibition, % at 20 µM | P61088 | TR-FRET; in the data active = inhibition above about 45%, passing the limit was not always enough; inconclusive = no clear call, values can overlap the other calls
* hit, by the source's call; u = inconclusive; x = no result given. An excerpt weighted towards active compounds, which were near 2.8% of everything screened.

SMILES | pCIP destab | AI-2 QS mod | T cruzi repl | PP1 inh | UBC13 inh
C#CC[N+]1(CC#Cc2ccccc2)CCCCC1 | -0.4 | 21.5 | -11.0 | -2.4 | 5.3
Cc1cc(C(=O)NNC(=O)COc2c(C)cc(Br)cc2C)n[nH]1 | -27.1 | 19.5 | -17.7 | -0.2 | 1.8
O=C(N/N=C\c1ccc(F)cc1)c1ccc(Cn2cc(Br)c([N+](=O)[O-])n2)o1 | -7.8 | 37.0 | 61.4* | 2.4 | 9.3
Cc1ccc(Cn2c(O)c(N=NC(=S)Nc3ccccc3F)c3ccccc32)cc1 | 7.3 | 18.2 | 65.8* | -1.1 | -32.2
Cc1ccccc1/C=C\c1nc2ccccc2c(=O)[nH]1 | 22.1 | 19.5 | 1.1 | 9.8 | -15.2
CN(C)C(=O)CCCCCCCCC(=O)N(C)C | 5.9 | 37.5 | -12.8 | -3.2 | 7.0
Cc1cccc(N(Cc2ccccc2)C(=O)Cc2ccc(S(=O)(=O)N3CCOCC3)s2)c1 | x | -1.2 | 28.1 | 16.9* | -8.4
NC(=O)c1oc2ccccc2c1NC(=O)c1ccc([N+](=O)[O-])o1 | -3.3 | 1.5 | 31.9 | 1.8 | -3.8
COc1ccccc1CNC(=O)COC(=O)c1nc(Cl)ccc1Cl | x | 5.3 | -5.4 | -2.8 | -5.4
O=C(Cn1cnc2ccccc2c1=O)Nc1nc2ccccc2s1 | 12.6 | -23.5 | -8.5 | 2.0 | -0.1
CN(CCc1ccccn1)Cc1ccc(Cl)c(Cl)c1 | -6.1 | -18.5 | 61.6* | -5.3 | -1.8
COc1cc(/C=C/c2nc(N)nc(-c3ccccc3O)n2)cc(OC)c1OC | -13.8 | 11.1 | 24.1 | -0.4 | 16.0
CCOc1ccc(CN2CCN(CC3=Cc4cccc(OC)c4OC3)CC2CCO)cc1 (stereo unspecified) | -2.3 | 3.7 | 56.4* | -3.9 | 2.9
Cc1c(Cl)cccc1NC(=S)N=Nc1c(O)n(CN2CCOCC2)c2ccccc12 | 5.3 | 43.5 | 62.6* | 5.1 | 16.0
CCCC(=O)NC(c1ccc(N(C)C)cc1)c1ccc2cccnc2c1O (stereo unspecified) | -4.6 | -90.2* | 58.7* | 6.1 | -12.2
Fc1cccc(CCN2CCNC[C@H]2Cc2cccc3ccccc23)c1 | x | 11.1 | -7.3 | 1.9 | 38.9
O=C(COc1ncnc2cc([N+](=O)[O-])ccc12)NC(=O)NC1CCCCC1 | 9.0 | 26.4 | 67.0* | 7.4 | 4.7
O=C(NCc1ccccn1)c1ccccc1-c1ccccc1 | 3.1 | 4.3 | -17.1 | -4.6 | 4.0
NS(=O)(=O)c1cccc(NS(=O)(=O)c2ccc3ccccc3c2)c1 | -0.7 | -96.9* | 0.8 | -0.8 | 8.3
N#C/C(=C\c1c(Cl)cccc1Cl)c1nn(-c2ccccc2)c(-n2cccc2)c1C#N | -6.7 | 25.6 | 58.6* | 2.5 | -0.1
CN(C)CCNC(=O)c1cc(Sc2ccc(F)cc2)nc2ccccc12 | -8.6 | 19.8 | 65.0* | -3.8 | 2.0
COc1ccc(CNC(=O)CN(C(=O)c2csnn2)c2cccc3ccccc23)cc1 | -10.0 | x | 0.1 | -3.7 | -3.7
O=c1[nH]c(C2CCCN(S(=O)(=O)c3ccccc3Cl)C2)nc2c1nnn2Cc1ccc2c(c1)OCCO2 (stereo unspecified) | -1.2 | 27.8 | 20.3 | 16.4* | -7.5
CCOC(=O)Cc1cc(=O)n2[nH]c(-c3ccccc3)cc2n1 | -5.2 | 8.5 | -6.3 | 11.5 | 3.7
O=C(c1ccccc1)c1ccccc1NC(=O)C1CCCN1Cc1ccccc1 (stereo unspecified) | -5.2 | 4.5 | 1.7 | 1.7 | -1.2
SMILES | pCIP destab | AI-2 QS mod | T cruzi repl | PP1 inh | UBC13 inh
NC(=S)n1[nH]c(-c2ccc([N+](=O)[O-])cc2)c(N=Nc2ccc(O)cc2)c1=O | -6.2 | 17.5 | 15.9 | 17.0* | -51.8
CCOC(=O)c1cc2c(=O)n3ccccc3nc2n(C(C)C)c1=NC(=O)c1c(-c2c(F)cccc2Cl)noc1C | -4.8 | 9.8 | 58.3* | -1.5 | 4.7
Cc1c(N(C(=O)c2ccccn2)C2(C(=O)NC3CCCCC3)CCCCC2)c(=O)n(-c2ccccc2)n1C | 1.0 | 5.0 | -9.2 | -6.5 | -9.3
COc1ccc(C2CC(c3ccccc3)=NN2C(=O)CN2N=NC3C(=O)N(c4cccc(F)c4)C(=O)C32)cc1 (stereo unspecified) | -2.8 | 15.6 | 14.1 | 16.6* | -7.3
Cc1ccc(OCCCN2C(=O)C(=O)c3cccc(C)c32)cc1 | 13.5 | -4.6 | -1.0 | 15.5* | -11.7
CC(=O)c1ccc(OC(C)C(=O)OCC(=O)NCCc2ccccc2)cc1 (stereo unspecified) | x | x | x | -2.8 | -3.0
O=C(Nc1ccccc1)C1=C(c2ccccc2)S(=O)(=O)CCS1(=O)=O | -31.5 | u | 69.3* | x | x
CCc1cc2c(-c3ccccc3)cc(=O)oc2cc1OCC(=O)NCC1CCC(C(=O)O)CC1 (stereo unspecified) | -3.2 | 18.4 | -15.5 | 0.9 | -17.2
Cc1ccc(-c2nnn(CC(=O)N3c4ccccc4CCc4ccccc43)n2)cc1 | -2.0 | 17.9 | 57.8* | 2.2 | -7.7
Nc1ccc(S(=O)(=O)c2cccc(N)c2)cc1 | 3.0 | 31.7 | -2.1 | -6.3 | 2.1
O=C1C=C(O)c2cccc(O)c2C1=O | -4.0 | x | x | -1.9 | -82.6
O=C(O)c1cc(NS(=O)(=O)c2ccc3ccccc3c2)ccc1O | 8.3 | 21.1 | -17.1 | -1.2 | -0.9
Cc1ccc(Nc2nc3c(c(=O)[nH]2)CCCC3)cc1 | 10.1 | -13.3 | -6.7 | -1.7 | 10.6
COc1ccc(C(NC(=O)C(C)C)c2ccc3cccnc3c2O)cc1 (stereo unspecified) | -2.5 | 25.0 | 53.5 | 8.8 | -7.8
COc1ccc(/C=C2\CN(Cc3ccccc3)C/C(=C\c3ccc(OC)cc3OC)C2=O)c(OC)c1 | 8.5 | 44.2 | 80.8* | 15.5* | -5.2
COc1ccc(OCCNC2CCCC2)cc1 | -3.9 | 25.8 | 11.0 | -2.9 | -16.7
O=C(N/N=C/c1cc([N+](=O)[O-])ccc1O)C(O)(c1ccccc1)c1ccccc1 | 5.0 | 53.2 | 3.7 | 11.2 | -37.4
C/C(=N\NS(=O)(=O)c1ccccc1)c1cc(Cl)cc(Cl)c1O | -17.5 | 13.1 | -32.1 | 1.9 | 2.7
O=C(O)C1Nc2ccc(C(F)(F)F)cc2C2OCCC12 (stereo unspecified) | x | 8.8 | -9.0 | -0.9 | -0.8
CCCCN(CCCC)CCNC(=O)c1cn(CC)c2ccc(S(=O)(=O)N3CCCC3)cc2c1=O | 6.3 | 11.3 | 12.6 | -1.9 | -5.6
Fc1cccc(NC(=S)N2CCn3cccc3C2c2cccnc2)c1 (stereo unspecified) | -3.4 | -5.4 | 63.3* | -4.6 | -5.6
CCCN1CCN(C(=O)c2cc3c(s2)-c2ccccc2OC3)CC1 | -1.6 | 12.2 | 4.3 | -2.1 | 61.4*
Cc1ncc(CN2CCN(Cc3ccccc3)C(CCO)C2)s1 (stereo unspecified) | -7.2 | 10.1 | 19.5 | -0.4 | 2.4
Cc1nn(-c2ccccc2)c(N2CCCC2)c1/C=N/NC(=O)c1ccccc1O | 2.4 | 24.2 | -8.6 | 3.3 | -0.8
CCS(=O)(=O)c1ccc(O)c(NC(=O)/C=C/c2ccccc2)c1 | 1.5 | -90.6* | -3.2 | -2.6 | 3.8
Cc1ccc(-c2noc(CCC(=O)NCCN3CCN(Cc4ccccc4)CC3)n2)cc1 | 6.5 | 19.4 | x | 0.8 | 7.5
